Laboratory results from ChEMBL document CHEMBL4316636, “Tetrandraxanthones A-I, Prenylated and Geranylated Xanthones from the Stem Bark of Garcinia tetrandra” (J Nat Prod, 2019).

Tests used:
Type in all cases: functional, cell-based
HeLa S3 = test: Cytotoxicity in human HeLaS3 cells incubated for 72 hrs by MTT assay; conditions: HeLa S3, 72 h
How it was run: (§1)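 MTT colorimetric read-out after 72 h incubation of tumour cells: Hep G2 hepatocellular carcinoma, HeLa S3 cervix adenocarcinoma, MCF-7 breast adenocarcinoma, HT-29 colon adenocarcinoma, and KB epidermoid carcinoma. IC50 is given as the mean ± SD of three experiments, with doxorubicin as the positive control. HeLa S3 and KB were screened first.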

KB = test: Cytotoxicity in human KB cells incubated for 72 hrs by MTT assay; how it was run: as §1
HT-29 = test: Cytotoxicity in human HT-29 cells incubated for 72 hrs by MTT assay; conditions: HT-29, 72 h; how it was run: as §1
MCF7 = test: Cytotoxicity in human MCF7 cells incubated for 72 hrs by MTT assay; conditions: MCF7, 72 h; how it was run: as §1
HepG2 = test: Cytotoxicity in human HepG2 cells incubated for 72 hrs by MTT assay; conditions: HepG2, 72 h; how it was run: as §1

| Structure (SMILES) | IC50 (HeLa S3) [µM] | IC50 (KB) [µM] | IC50 (HT-29) [µM] | IC50 (MCF7) [µM] | IC50 (HepG2) [µM] |
| --- | --- | --- | --- | --- | --- |
| COc1cccc2c1C(=O)c1c(O)c3c(c(O)c1C2=O)C[C@@](O)(C(=O)CO)C[C@@H]3O[C@H]1C[C@H](N)[C@H](O)[C@H](C)O1 [DOXORUBICIN] | 0.12 | 0.01 | 0.34 | 0.49 | 1.43 |
| COc1c(O)cc2oc3c(CC=C(C)C)c(O)cc(O)c3c(=O)c2c1C/C=C(\C)CCC=C(C)C | 9 | 7.1 | > 10 | 7 | > 10 |
| COc1c(O)cc2oc3cc(O)cc(O)c3c(=O)c2c1C/C=C(\C)CCCC(C)(C)O [BUTYRAXANTHONE D] | > 10 | > 10 | > 10 | > 10 | > 10 |
| O=c1c2cc(O)ccc2oc2cccc(O)c12 | > 10 | > 10 | > 10 | > 10 | > 10 |
| C=CC(C)(C)c1c(OC)c(CC=C(C)C)c(O)c2c(=O)c3ccc(O)c(O)c3oc12 [NIGROLINEAXANTHONE E] | > 10 | > 10 | > 10 | > 10 | > 10 |
| COc1c(O)cc2oc3cc(O)cc(O)c3c(=O)c2c1CCC1(C)CCCC(C)(C)O1 (stereo not given) | > 10 | > 10 | > 10 | > 10 | > 10 |
| COc1c(O)cc2oc3c(C/C=C(\C)CCC=C(C)C)c(O)cc(O)c3c(=O)c2c1CC=C(C)C | 5.8 | 4.9 | > 10 | 4.3 | > 10 |
| COc1c(O)cc2oc3cc4c(c(O)c3c(=O)c2c1CCC(C)(C)O)CCC(C)(C)O4 | > 10 | > 10 | > 10 | > 10 | > 10 |
| COc1c(O)cc2oc3cc(O)cc(O)c3c(=O)c2c1CCC(C)(O)CCC=C(C)C (stereo not given) | > 10 | > 10 | > 10 | > 10 | > 10 |
| COc1c(O)cc2oc3cc4c(c(O)c3c(=O)c2c1CC=C(C)C)CCC(C)(C)O4 | > 10 | > 10 | > 10 | > 10 | > 10 |
| C=CC(C)(C)c1c2c(c(O)c3c(=O)c4ccc(O)c(O)c4oc13)C=CC(C)(C)O2 [MACLURAXANTHONE] | 6.7 | 7.4 | > 10 | > 10 | > 10 |
| COc1c(O)cc2oc3c4c(cc(O)c3c(=O)c2c1CC=C(C)C)OC(C)(CCC=C(C)C)C=C4 (stereo not given) | > 10 | > 10 | > 10 | > 10 | > 10 |
| COc1c(O)cc2oc3cc(O)cc(O)c3c(=O)c2c1CC=C(C)C | > 10 | > 10 | > 10 | > 10 | > 10 |
| COc1c(O)cc2oc3c(C/C=C(\C)CCC=C(C)C)c(O)cc(O)c3c(=O)c2c1CCC(C)(C)O | > 10 | > 10 | > 10 | > 10 | > 10 |
| COc1c(O)cc2oc3cc(O)cc(O)c3c(=O)c2c1C/C=C(\C)CCC=C(C)C [RUBRAXANTHONE] | > 10 | > 10 | > 10 | > 10 | > 10 |
| COc1c(O)c(OC)c2oc3cc4c(c(O)c3c(=O)c2c1OC)C=CC(C)(C)O4 | > 10 | > 10 | > 10 | > 10 | > 10 |

| Structure (SMILES) | IC50 (HeLa S3) [µM] | IC50 (KB) [µM] | IC50 (HT-29) [µM] | IC50 (MCF7) [µM] | IC50 (HepG2) [µM] |
| --- | --- | --- | --- | --- | --- |
| O=c1c2cc(O)ccc2oc2cc(O)cc(O)c12 | > 10 | > 10 | > 10 | > 10 | > 10 |
| C=C1CCCC(C)(C)C1Cc1c(OC)c(O)cc2oc3cc(O)cc(O)c3c(=O)c12 (stereo not given) | > 10 | > 10 | > 10 | > 10 | > 10 |
| O=c1c2cc(O)c(O)cc2oc2cc(O)cc(O)c12 | > 10 | > 10 | > 10 | > 10 | > 10 |
| COc1c(O)cc2oc3cc4c(c(O)c3c(=O)c2c1CC=C(C)C)C=CC(C)(C)O4 [MANGOSTANIN] | 1.9 | 1.7 | 1.6 | 1.9 | 3.4 |
| COc1c(O)ccc2c(=O)c3c(O)c4c(cc3oc12)OC(C)(C)C=C4 | > 10 | > 10 | > 10 | > 10 | > 10 |
| COc1c(O)cc2oc3c(CC=C(C)C)c(O)cc(O)c3c(=O)c2c1CCC(C)(O)CCC=C(C)C (stereo not given) | > 10 | 7.1 | > 10 | 8.8 | > 10 |
| COc1c(OC)c(OC)c2c(=O)c3c(O)c4c(cc3oc2c1OC)OC(C)(C)C=C4 | > 10 | > 10 | > 10 | > 10 | > 10 |
| COc1c(O)cc2oc3c(CC=C(C)C)c(O)cc(O)c3c(=O)c2c1CC=C(C)C | > 10 | > 10 | > 10 | > 10 | > 10 |
| O=c1c2ccc(O)c(O)c2oc2cc(O)cc(O)c12 | > 10 | > 10 | > 10 | > 10 | > 10 |
| CC1(C)CCc2c(cc3oc4ccc(O)cc4c(=O)c3c2O)O1 | > 10 | > 10 | > 10 | > 10 | > 10 |
| COc1c(O)cc2oc3cc(O)c(CC=C(C)C)c(O)c3c(=O)c2c1CC=C(C)C [MANGOSTIN] | > 10 | > 10 | > 10 | > 10 | > 10 |
| COc1c(O)cc2oc3cc(O)cc(O)c3c(=O)c2c1CC1=C(C)CCCC1(C)C | > 10 | > 10 | > 10 | > 10 | > 10 |
| COc1c(O)cc2oc3c(C/C=C(\C)CCC=C(C)C)c(O)c(CC=C(C)C)c(O)c3c(=O)c2c1CC=C(C)C | > 10 | > 10 | > 10 | > 10 | > 10 |
| COc1c(O)cc2oc3c4c(cc(O)c3c(=O)c2c1C/C=C(\C)CCC=C(C)C)OC(C)(C)C=C4 | > 10 | > 10 | > 10 | > 10 | > 10 |
| COc1c(O)cc2oc3cc(O)c(CC=C(C)C)c(O)c3c(=O)c2c1CCC(C)(C)O [GARCINONE D] | > 10 | > 10 | > 10 | > 10 | > 10 |
